Calls of active or inactive are those of the source. The calls are words filed in the database; no cut-off is given here.
Tests used:
HEL [1] = assay: Induction of apoptosis in HEL cells assessed as late apoptotic cells at 5 umol/L after 48 hrs by annexin V-FITC/propidium iodide staining based flow cytometry (reference value: 1.6 to 3.3%); type: functional, Homo sapiens
MDA-MB-231 [2] = assay: Induction of apoptosis in human MDA-MB-231 cells assessed as viable cells at 5 umol/L after 48 hrs by annexin V-FITC/propidium iodide staining based flow cytometry (reference value: 91.3%); type: functional; details: MDA-MB-231, 48 h, read-out: Activity
HEL [3] = assay: Cell cycle arrest in HEL cells assessed as decrease in S phase accumulation at 5 umol/L after 48 hrs by propidium iodide staining based flow cytometry; type: functional; details: Homo sapiens
Procedure, shortened: (§1)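 Cells grown in DMEM with 10% FBS and penicillin/streptomycin at 37 °C, 5% CO2, and passaged at least 3 times after thawing. Treated 48 h at 5 µmol/L, DMSO-treated controls. Harvested by trypsin, PBS-washed, fixed in ice-cold ethanol, blocked 1 h at 4 °C in 5% BSA/PBS, RNase 1 µg/mL 30 min at 37 °C, PI 20 µg/mL final. Phase percentages read from PI histograms. Mean ± SD, three independent experiments.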

K562 [4] = assay: Induction of apoptosis in human K562 cells assessed as late apoptotic cells at 5 umol/L after 48 hrs by annexin V-FITC/propidium iodide staining based flow cytometry (reference value: 2.3%); type: functional
HEL [5] = assay: Induction of morphological changes in HEL cells assessed as reduction in cell number at 5 umol/L after 48 hrs by inverted fluorescence microscopic analysis; type: functional, cell-based; details: Homo sapiens
Procedure, shortened: (§2)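 Cells cultured in DMEM/10% FBS at 37 °C, 5% CO2. Exposed 48 h to 5 µmol/L compound alongside DMSO controls. Morphology (cell number, rounding, spacing, apoptotic bodies, spindle shape) observed under an inverted microscope with CCD camera.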

MDA-MB-231 [6] = assay: Induction of apoptosis in human MDA-MB-231 cells assessed as necrotic cells at 5 umol/L after 48 hrs by annexin V-FITC/propidium iodide staining based flow cytometry (reference value: 3.4%); type: functional
PC-3 [7] = assay: Induction of morphological changes in human PC3 cells assessed as increase in formation of apoptotic bodies at 5 umol/L after 48 hrs by inverted microscopic method; type: functional, cell-based
Procedure, shortened: (§3)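 PC3 cells were kept in DMEM with 10% FBS, penicillin and streptomycin at 37 °C under 5% CO2, and were passaged at least 3 times after thawing. Cells were seeded at 4 × 10^3 to 8 × 10^3 cells/well and left to adhere for 24 h. They were then exposed to 5 µmol/L compound for 48 h. Morphology was viewed by inverted microscope against DMSO-treated controls.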

MDA-MB-231 [8] = assay: Induction of morphological changes in human MDA-MB-231 cells assessed as increase in cell rounding at 5 umol/L after 48 hrs by inverted microscopic method; type: functional, cell-based; procedure, shortened: as §2
PC-3 [9] = assay: Cell cycle arrest in human PC3 cells assessed as increase in G1 phase accumulation at 5 umol/L after 48 hrs by propidium iodide staining based flow cytometric method; type: functional; procedure, shortened: as §1
PC-3 [10] = assay: Induction of morphological changes in human PC3 cells assessed as increase in cell rounding at 5 umol/L after 48 hrs by inverted microscopic method; type: functional, cell-based; procedure, shortened: as §3
HEL [11] = assay: Induction of apoptosis in HEL cells assessed as necrotic cells at 5 umol/L after 48 hrs by annexin V-FITC/propidium iodide staining based flow cytometry (reference value: 0.3 to 1%); type: functional, Homo sapiens
PC-3 [12] = assay: Induction of apoptosis in human PC3 cells assessed as necrotic cells at 5 umol/L after 48 hrs by annexin V-FITC/propidium iodide staining based flow cytometry (reference value: 4.6%); type: functional
MDA-MB-231 [13] = assay: Induction of apoptosis in human MDA-MB-231 cells assessed as late apoptotic cells at 5 umol/L after 48 hrs by annexin V-FITC/propidium iodide staining based flow cytometry (reference value: 2.2%); type: functional
MDA-MB-231 [14] = assay: Induction of apoptosis in human MDA-MB-231 cells assessed as spindle like formation at 5 umol/L after 48 hrs by inverted microscopic method; type: functional, cell-based; procedure, shortened: as §2
MDA-MB-231 [15] = assay: Cell cycle arrest in human MDA-MB-231 cells assessed as increase in G2 phase accumulation at 5 umol/L after 48 hrs by propidium iodide staining based flow cytometry; type: functional; procedure, shortened: as §1
HEL [16] = assay: Induction of morphological changes in HEL cells assessed as formation of apoptotic bodies at 5 umol/L after 48 hrs by inverted fluorescence microscopic analysis; type: functional, cell-based; details: Homo sapiens; procedure, shortened: as §2
PC-3 [17] = assay: Cell cycle arrest in human PC3 cells assessed as decrease in G2 phase accumulation at 5 umol/L after 48 hrs by propidium iodide staining based flow cytometric method; type: functional; procedure, shortened: as §1
K562 [18] = assay: Induction of apoptosis in human K562 cells assessed as viable cells at 5 umol/L after 48 hrs by annexin V-FITC/propidium iodide staining based flow cytometry (reference value: 92.6%); type: functional; details: K562, 48 h, read-out: Activity
PC-3 [19] = assay: Cytotoxicity against human PC3 cells after 48 hrs by MTT assay; type: functional, cell-based
Procedure, shortened: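 Cells kept in DMEM/10% FBS at 37 °C, 5% CO2, seeded at 4×10^3–8×10^3 cells/well and left 24 h to adhere. Exposed 48 h to a range of concentrations. MTT (5 mg/mL solution) added for 4 h at 37 °C, formazan dissolved in DMSO, absorbance read at 490 nm. IC50 derived from concentration–inhibition relation. Doxorubicin as positive control.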

K562 [20] = assay: Induction of morphological changes in human K562 cells assessed as increase in formation of apoptotic bodies at 5 umol/L after 48 hrs by inverted microscopic method; type: functional, cell-based; procedure, shortened: as §2
K562 [21] = assay: Induction of apoptosis in human K562 cells assessed as necrotic cells at 5 umol/L after 48 hrs by annexin V-FITC/propidium iodide staining based flow cytometry (reference value: 1.2%); type: functional
K562 [22] = assay: Cell cycle arrest in human K562 cells assessed as decrease in G2 phase accumulation at 5 umol/L after 48 hrs by propidium iodide staining based flow cytometry; type: functional; procedure, shortened: as §1
HEL [23] = assay: Growth inhibition of HEL cells at 5 umol/L after 48 hrs by MTT assay relative to control; type: functional; details: Homo sapiens, read-out: GI
Procedure, shortened: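 Cells kept in DMEM/10% FBS at 37 °C, 5% CO2, seeded at 4×10^3–8×10^3 cells/well, 24 h attachment, then 48 h with compound at 5 µmol/L. MTT (5 mg/mL solution) added for 4 h at 37 °C, formazan taken up in DMSO, A490 read. Percent inhibition as mean ± SD of three independent experiments. Doxorubicin as positive control.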

## COc1c(CC=C(C)C)cc(C(=O)/C=C/c2cccnc2)c(O)c1CC=C(C)C
HEL [1]
  Activity: 7.1%
MDA-MB-231 [2]
  viability at 5 µM: 35.2%
HEL [3]
  Activity: Active
K562 [4]
  Activity: 14.6%
HEL [5]
  Activity: Active
MDA-MB-231 [6]
  Activity: 14.1%
PC-3 [7]
  Activity: Active
MDA-MB-231 [8]
  Activity: Active
PC-3 [9]
  Activity: Active
PC-3 [10]
  Activity: Active
HEL [11]
  Activity: 4.9%
PC-3 [12]
  Activity: 10.6%
MDA-MB-231 [13]
  Activity: 36.8%
MDA-MB-231 [14]
  Activity: Active
MDA-MB-231 [15]
  Activity: Active
HEL [16]
  Activity: inactive
PC-3 [17]
  Activity: Active
K562 [18]
  viability at 5 µM: 64%
PC-3 [19]
  Activity: Dose-dependent effect
PC-3 [19]; PC-3, 48 h
  IC50: 2920 nM
K562 [20]
  Activity: Active
K562 [21]
  Activity: 11.3%
K562 [22]
  Activity: Active
HEL [23]
  inhibition of growth at 5 µM: 91.7%
